Screening data deposited in PubChem BioAssay by several laboratories.
WT yeast gro inh: growth inhibition of WT strain, primary screen, mitochondrial fusion inhibitor project, WT and mutant strains, chemical genetic; inhibition, % at 10 µM; hit rate 2.1% among 190,000; mitochondrial fusion phenotypic screen; in the data active = inhibition above about 58%; tested in S. cerevisiae
BB579 growth dn: growth inhibitors of yeast BB579 in restrictive medium, primary screen, yeast lifespan-shortening project, S. cerevisiae; OD615, 48 h; inhibition, % at 10 µM; hit rate 0.51% among 140,000; AID 804, 2007;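 active = inhibition above a set limit, 3 SD over the mean compound inhibition, cut at about 44% in these data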
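Test system: DeaD yeast strain BB579 / Buffer or medium: restrictive glucose-based CSMM-D medium / Doses: single 10 µM dose / Schedule: 4 h cell preincubation, 48 h compound exposure, 30 °C humidified / Technique: culture absorbance at 615 nm / Controls: amphotericin B positive control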
Measles CPE: compounds protecting cells from measles virus cytopathic effect, primary screen, measles RdRp inhibitor project, single point, MLSMR library, absorbance | Measles virus-infected cells, CPE protection | protection (pct of control), % at 4 µM | AID 841, 2007 | hit rate 1.5% among 140,000; in the data active = protection mostly above about 24%, no sharp cut-off; inactive = mostly below about 26%
RAM inhibit: inhibitors of the yeast RAM network, primary screen, dse1pr::URA3 reporter, 5-FOA selection; S. cerevisiae dse1pr::URA3 reporter, 5-FOA growth OD615, 2 d; analog-sensitive cbk1-as2 kinase mutant strain; inhibition, % at 50 µM; hit rate 1.8% among 190,000; AID 868, 2007;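 active = inhibition above a set limit, 3 SD over mean compound inhibition, cut at about 8.4% in these data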;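 note: inhibition rescues growth on 5-FOA so higher OD means more RAM inhibition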
Yeast life ext: compounds extending yeast replicative lifespan, primary screen, S. cerevisiae, OD615 | hit rate 0.68% among 130,000 | S. cerevisiae growth with nicotinamide; deaD strain in restrictive glucose medium | inhibition of the nicotinamide effect, % at 10 µM;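 active = inhibition above a set limit, placed 3 SD over the median of all compounds, cut at about 26% in these data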
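assay system = DeaD-strain S. cerevisiae | measured by = absorbance at 615 nm | probe or stimulus = nicotinamide 1.5 mM | buffer or medium = CSMM-D glucose medium, restrictive | times = 48 h at 30 °C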
hDAT+cocaine: changed hDAT dopamine uptake under cocaine IC80, either direction, primary screen, cocaine antagonist project, cell-based, LLC-PK1 hDAT, [14C]-dopamine uptake, MLSMR | Sodium-dependent dopamine transporter (Homo sapiens), Q01959 | LLC-PK1 hDAT cells, [14C]-dopamine uptake with cocaine IC80; actives deviate in either direction | B-score at 10 µM | hit rate 1.3% among 110,000 | AID 449768, 2010;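 active = Z score or B-score, a plate-position-corrected score, falls beyond the plate's 99.7% confidence bounds, in either direction; inactive = both scores lie inside the 99.7% bounds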
Target sequence (Q01959 whole entry, looked up): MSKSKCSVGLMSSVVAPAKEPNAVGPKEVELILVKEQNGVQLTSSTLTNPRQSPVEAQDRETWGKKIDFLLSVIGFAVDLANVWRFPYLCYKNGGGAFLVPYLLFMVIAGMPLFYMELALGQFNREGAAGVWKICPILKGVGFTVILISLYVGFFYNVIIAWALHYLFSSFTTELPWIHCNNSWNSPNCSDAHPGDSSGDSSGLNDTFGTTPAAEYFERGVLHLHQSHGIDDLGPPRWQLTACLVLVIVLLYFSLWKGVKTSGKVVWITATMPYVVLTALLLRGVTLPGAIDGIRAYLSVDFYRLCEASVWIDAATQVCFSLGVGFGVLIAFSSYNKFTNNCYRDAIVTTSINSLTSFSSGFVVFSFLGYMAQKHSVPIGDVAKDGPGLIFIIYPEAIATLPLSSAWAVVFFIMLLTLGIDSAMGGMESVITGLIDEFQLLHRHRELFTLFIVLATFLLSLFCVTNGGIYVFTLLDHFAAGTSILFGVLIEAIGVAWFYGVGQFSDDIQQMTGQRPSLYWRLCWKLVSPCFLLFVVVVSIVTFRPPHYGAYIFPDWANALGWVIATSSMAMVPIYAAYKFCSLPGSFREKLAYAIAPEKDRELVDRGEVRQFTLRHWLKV
Each line names hits and unclear results; the compound was inactive in the other large screens. Only some compounds are listed: those with a hit (about 6.1% of all), similar ones and a draw of the others.

N#CCCSc1ccccc1NC(=O)c1ccc(S(=O)(=O)N2CCCC2)cc1	none
CCOC(=O)N1CCN(S(=O)(=O)c2ccc(F)c(C(=O)Nc3cccc(C)c3C)c2)CC1	Yeast life ext 45
CCn1c(SCC(=O)N2CCCc3ccccc32)nc2ccccc2c1=O	hDAT+cocaine 3.1
Cc1nc2c(=O)n(C)c(=O)n(C)c2nc1Cl	WT yeast gro inh 58, Yeast life ext 75 (no result: hDAT+cocaine)
CC1(C)CC(NC(=S)NCc2ccc3c(c2)OCO3)CC(C)(C)N1	none (no result: BB579 growth dn, Measles CPE, Yeast life ext, hDAT+cocaine)
CCCc1[nH]n(-c2nc3ccccc3s2)c(=O)c1C=NCC(C)C	hDAT+cocaine 4.4
Cc1ccc(OC(=O)COc2ccccc2C)c(-n2nc3ccccc3n2)c1	none (no result: Yeast life ext)
NC(=O)COC(=O)CN1C(=O)C2CCCCC2C1=O (stereo unspecified)	none (no result: hDAT+cocaine)
COc1ccc(NS(=O)(=O)c2ccc(N3CCOCC3)c(NC(=O)c3ccc(OC)cc3)c2)cc1	RAM inhibit 8.6 (no result: hDAT+cocaine)
COc1ccc(C(=O)On2c(-c3ccc(Br)cc3)nc3ccccc3c2=O)cc1	Yeast life ext 96 (no result: hDAT+cocaine)
O=S(=O)(N/N=C\c1ccc(-c2ccccc2Cl)o1)c1ccccc1	RAM inhibit 10 (no result: Yeast life ext)
Cc1ccc(CNC(=O)C(C)OC(=O)c2ccco2)cc1 (stereo unspecified)	Yeast life ext 39.5
Cc1ccc2cc(CCNS(=O)(=O)c3ccc(F)cc3)c(=O)[nH]c2c1C	RAM inhibit 8.5 (no result: BB579 growth dn, Measles CPE, Yeast life ext, hDAT+cocaine)
CCOC(=O)c1cnn(-c2ccccc2)c1-n1cccc1C(=O)C(=O)N(CC)CC	none (no result: BB579 growth dn, Measles CPE, Yeast life ext, hDAT+cocaine)
O=c1oc2cc(OCc3c(F)cccc3Cl)ccc2cc1-c1ccccn1	Measles CPE 46
Cc1ccc(S(=O)(=O)Oc2ccc(C3C4=C(CCCC4=O)N(CCC(=O)O)C4=C3C(=O)CCC4)cc2Cl)cc1	RAM inhibit 8.9 (no result: hDAT+cocaine)
COc1ccc(-c2nc(CCNS(=O)(=O)c3ccc4c(c3)OCCO4)cs2)cc1	none
Cc1sc2nc(C(C)Nc3ccccc3N3CCOCC3)[nH]c(=O)c2c1C (stereo unspecified)	hDAT+cocaine -7.5
Cc1ccc(S(=O)(=O)NCc2ccncc2)cc1	none
Cc1cc(-c2ccccc2)nc(Cl)c1C#N	none (no result: hDAT+cocaine)
CN1CCC(=NNC(=O)C(=O)NC2CCCCC2)CC1	none
COc1ccc(CCn2c(C)cc3c(c2=O)C(c2ccc4c(c2)OCO4)C(C#N)=C(N)O3)cc1OC (stereo unspecified)	hDAT+cocaine 2.6
O=C(CSC1=NCCN1)NC(c1ccccc1)c1ccccc1	none (no result: BB579 growth dn, Measles CPE, Yeast life ext, hDAT+cocaine)
CCc1nc(-c2ccc(-c3ccc(OC)cc3)nc2OC)no1	none
O=C(O)c1cc([N+](=O)[O-])ccc1N1CCCCC1	Measles CPE 21.2 (no result: hDAT+cocaine)
CN(C(=O)Cc1c(C(=O)O)n(C)c2ccccc12)c1ccc(F)cc1	none (no result: BB579 growth dn, Measles CPE, Yeast life ext, hDAT+cocaine)
O=[N+]([O-])c1ccc(NCCCNS(=O)(=O)c2ccccc2)c(Cl)c1	none (no result: hDAT+cocaine)
CC(=O)OC(C#CCN1CCOCC1)c1ccccc1 (stereo unspecified)	Measles CPE 46.3
Nc1ncnc(NNC(=O)CNC(=O)c2c(F)cccc2Cl)c1[N+](=O)[O-]	none (no result: BB579 growth dn, Measles CPE, Yeast life ext, hDAT+cocaine)
CCCN(CCC)CC(=O)Nc1cccc2c1OCO2	none
CC1=C(C(=O)OCc2ccccc2)C(c2ccc(-c3ccccc3)cc2)NC(=O)N1CCCC(=O)O (stereo unspecified)	none (no result: WT yeast gro inh, BB579 growth dn, Measles CPE, RAM inhibit, Yeast life ext)
COC(=O)COc1ccc(C)cc1-n1nc2ccccc2n1	WT yeast gro inh 73.6 (no result: BB579 growth dn, Measles CPE, Yeast life ext, hDAT+cocaine)
O=C(C/C=N/OCc1ccc(F)cc1Cl)c1cnc(-c2ccccc2)s1	RAM inhibit 9.7
Cc1[nH]c2ccccc2c1N=Nc1ccccc1C(=O)O	RAM inhibit 9.8 (no result: hDAT+cocaine)
Cc1cccn2c(Nc3ccccc3)c(-c3ccccn3)nc12	none (no result: BB579 growth dn, Measles CPE, Yeast life ext, hDAT+cocaine)
O=C1CCC(c2ccccc2)=NN1Cc1c(F)cccc1Cl	none (no result: BB579 growth dn, Measles CPE, Yeast life ext, hDAT+cocaine)
CC1CCCCC1NS(=O)(=O)c1ccc(S(=O)(=O)NCc2ccncc2)cc1 (stereo unspecified)	Measles CPE 39
O=C(COC(=O)CCCNC(=O)c1ccc(Cl)cc1)NC1CC1	Measles CPE 48
COc1cccc(-c2cc(C(=O)Nc3nc4ccccc4s3)c3ccccc3n2)c1	none
COc1ccc(-c2c(C)nn3c(-c4ccccc4)cc(C)nc23)cc1	none (no result: BB579 growth dn, Measles CPE, Yeast life ext)
CCc1ccccc1NC(=O)c1ccc(NS(C)(=O)=O)cc1	none (no result: BB579 growth dn, Measles CPE, Yeast life ext, hDAT+cocaine)
Cc1ccc(C(=O)NC(=S)Nc2ccccc2C(F)(F)F)cc1C	WT yeast gro inh 80.3
COC(=O)c1ccccc1NC(=O)COc1ccc(S(=O)(=O)NC(C)C)cc1	none (no result: BB579 growth dn, Measles CPE, Yeast life ext, hDAT+cocaine)
CC(C)(C)n1nnnc1C(c1cccc(C(F)(F)F)c1)N1CCOCC1 (stereo unspecified)	Measles CPE 27.4
Cc1ccc(C(NC(=O)NC(C)c2ccccc2)C(Cl)(Cl)Cl)cc1F (stereo unspecified)	WT yeast gro inh 64 (no result: hDAT+cocaine)
O=C(Nc1cc([N+](=O)[O-])ccc1N1CCCC1)c1ccco1	none (no result: BB579 growth dn, Measles CPE, Yeast life ext, hDAT+cocaine)
CC1CC(c2ccccc2)n2nc(N3C(=O)c4ccccc4C3=O)nc2N1 (stereo unspecified)	Measles CPE 27
Cc1nc(-c2cccc(NS(=O)(=O)c3ccc4ccccc4c3)c2)cs1	WT yeast gro inh 60
Cc1ccc2nc(NC(=O)C3CCN(S(=O)(=O)c4cnc[nH]4)CC3)sc2c1	RAM inhibit 11.1 (no result: hDAT+cocaine)
COc1cc(Cl)c(C)cc1NC(=O)CN(C)Cc1cccc(OC)c1OC	WT yeast gro inh 59.2 (no result: BB579 growth dn, Measles CPE, Yeast life ext, hDAT+cocaine)
Cc1cc[n+](CC(=O)Nc2cc(C(F)(F)F)ccc2Cl)cc1	none
CCCC(NC(=S)NCC1CCCO1)C12CC3CC(CC(C3)C1)C2 (stereo unspecified)	WT yeast gro inh 79.0 (no result: BB579 growth dn, Measles CPE, Yeast life ext, hDAT+cocaine)
